This note sets out measurements from ChEMBL document CHEMBL4396885, “Thioether-based 2-aminobenzamide derivatives: Novel HDAC inhibitors with potent in vitro and in vivo antitumor activity” (Eur J Med Chem, 2019).

Test [1] has as its system A549. Nature of the test: Antiproliferative activity against human A549 cells assessed as growth inhibition at 2 uM after 72 hrs by CCK-8 assay relative to control. Format: functional. The settings on record: A549, 72 h, read-out: GI.
Test [2] concerns A549. The experiment in a line: Antiproliferative activity against human A549 cells assessed as growth inhibition at 8 uM after 72 hrs by CCK-8 assay relative to control. The format is functional. The settings on record: A549, 72 h, read-out: GI.
Test [3] concerns A-375. Nature of the test: Antiproliferative activity against human A375 cells assessed as growth inhibition at 2 uM after 72 hrs by CCK-8 assay relative to control. The note with it: A-375, 72 h, read-out: GI. The format is functional. In general terms: Tetrazolium assays rely on reduction of a dye to a coloured formazan, in cell work by metabolically active cells.
Test [4] has as its system A-375. Nature of the test: Antiproliferative activity against human A375 cells assessed as growth inhibition at 8 uM after 72 hrs by CCK-8 assay relative to control. The format is functional. The note with it: A-375, 72 h, read-out: GI.
The test system of test [5] is SMMC-7721. The experiment in a line: Antiproliferative activity against human SMMC7721 cells assessed as growth inhibition at 2 uM after 72 hrs by CCK-8 assay relative to control. The format is functional. The settings on record: SMMC-7721, 72 h, read-out: GI.
The subject of test [6] is SMMC-7721. Nature of the test: Antiproliferative activity against human SMMC7721 cells assessed as growth inhibition at 8 uM after 72 hrs by CCK-8 assay relative to control. The format is functional. The note with it: SMMC-7721, 72 h, read-out: GI.
The test system of test [7] is HCT-116. The experiment in a line: Antiproliferative activity against human HCT116 cells assessed as growth inhibition at 2 uM after 72 hrs by CCK-8 assay relative to control. Format: functional. The settings on record: HCT-116, 72 h, read-out: GI.
Test [8] concerns HCT-116. Nature of the test: Antiproliferative activity against human HCT116 cells assessed as growth inhibition at 8 uM after 72 hrs by CCK-8 assay relative to control. The settings on record: HCT-116, 72 h, read-out: GI. Format: functional.
The test system of test [9] is HeLa. Nature of the test: Antiproliferative activity against human HeLa cells assessed as growth inhibition at 2 uM after 72 hrs by CCK-8 assay relative to control. The format is functional. The note with it: read-out: GI.
Test [10] concerns HeLa. Nature of the test: Antiproliferative activity against human HeLa cells assessed as growth inhibition at 8 uM after 72 hrs by CCK-8 assay relative to control. The format is functional. The note with it: read-out: GI.
Test [11] concerns A549. Nature of the test: Antiproliferative activity against human A549 cells assessed as decrease in cell viability after 72 hrs by CCK-8 assay. The settings on record: A549, 72 h. Format: functional, cell-based. In short, it runs like this:
(§1)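 Cells grown to 70–85% confluence (A375, A549, HCT116 in RPMI1640; HeLa, SMMC7721 in DMEM; 10% FBS, 37 °C, 5% CO2), seeded 4000/well, dosed after 12 h across a concentration range, incubated 72 h, then CCK-8 for 1 h; absorbance at 450 nm. IC50 as mean ± SD of three separate experiments.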

The test system of test [12] is HCT-116. Nature of the test: Antiproliferative activity against human HCT116 cells assessed as decrease in cell viability after 72 hrs by CCK-8 assay. The note with it: HCT-116, 72 h. Format: functional, cell-based. The gist of the method:
as §1

Test [13] has as its system HeLa. Nature of the test: Antiproliferative activity against human HeLa cells assessed as decrease in cell viability after 72 hrs by CCK-8 assay. The format is functional, cell-based. The gist of the method:
as §1

As for `CCc1ccc(SCc2ccc(/C=C/C(=O)Nc3ccccc3N)cc2)cc1`, the inhibition of growth at 2 µM in the test with A549 [1] was determined as 60.7%; in the test on A-375 [3] it was 5.27%; in the test on SMMC-7721 [5], 13.2%; in the test with HCT-116 [7], 3.29%; in the test with HeLa [9] it was 3.96%. Besides, the inhibition of growth at 8 µM in the test on A549 [2] is 68.6%; with A-375 [4], 58.4%; in the test with SMMC-7721 [6], 19.5%; with HCT-116 [8] it was 2.68%; in the test on HeLa [10] it was 20.9%. In addition, the IC50 (in general, the concentration needed to halve the response being measured) in the test with A549 [11] was 1.3 µM.

`CC(C)(C)c1ccc(SCc2ccc(C(=O)Nc3ccccc3N)cc2)cc1`: the inhibition of growth at 2 µM in the test on A549 [1] was 38.6%; in the test with A-375 [3], 2.13%; with SMMC-7721 [5], 23.6%; in the test with HCT-116 [7], 4.81%; in the test on HeLa [9], 9.73%. The inhibition of growth at 8 µM in the test with A549 [2] came to 67%; in the test on A-375 [4], 33.1%; in the test with SMMC-7721 [6], 46.1%; with HCT-116 [8], 60.5%; in the test on HeLa [10], 40.2%.

For the compound `Nc1ccccc1NC(=O)c1ccc(CSc2ccc(C(F)(F)F)cn2)cc1`, the inhibition of growth at 2 µM in the test on A549 [1] was found to be 37.1%; with A-375 [3], 4.3%; in the test with SMMC-7721 [5], 12.4%; with HCT-116 [7] it was 1.2%; in the test with HeLa [9] it was 11.5%. Moreover, the inhibition of growth at 8 µM is 38.9% with A549 [2]; 5.34% in the test with A-375 [4]; 7.57% in the test with SMMC-7721 [6]; 25.8% in the test with HCT-116 [8]; 16.5% with HeLa [10].

On to `Nc1ccccc1NC(=O)/C=C/c1ccc(CSc2ccc(Cl)cc2)cc1`, for which the inhibition of growth at 2 µM was determined as 55.2% in the test with A549 [1]; 13.4% in the test with A-375 [3]; 15.2% in the test on SMMC-7721 [5]; 5.62% with HCT-116 [7]; 1.94% in the test with HeLa [9]. Also, the inhibition of growth at 8 µM amounted to 59.6% in the test on A549 [2]; 48.2% in the test on A-375 [4]; 16.4% in the test on SMMC-7721 [6]; 3.27% in the test on HCT-116 [8]; 17.3% in the test with HeLa [10].

In the case of `Nc1ccccc1NC(=O)/C=C/c1ccc(CSc2ccc(C(F)(F)F)cn2)cc1`, the inhibition of growth at 2 µM in the test on A549 [1] is 51.7%; in the test with A-375 [3], 10.3%; in the test on SMMC-7721 [5] it was 12.1%; in the test with HCT-116 [7] it was 4.42%; in the test with HeLa [9] it was 6.07%. Moreover, the inhibition of growth at 8 µM in the test on A549 [2] came to 56.5%; in the test on A-375 [4], 3.96%; with SMMC-7721 [6] it was 20.1%; in the test with HCT-116 [8], 14.9%; in the test with HeLa [10] it was 6.82%.

On to `Nc1ccccc1NC(=O)c1ccc(CSc2ccc(Cl)cc2)cc1`, for which the inhibition of growth at 2 µM with A549 [1] stood at 47.3%; in the test on A-375 [3] it was 25.2%; in the test with SMMC-7721 [5], 2.93%; in the test on HCT-116 [7], 17.5%; in the test with HeLa [9], 19.2%. Moreover, the inhibition of growth at 8 µM in the test on A549 [2] was determined as 50.4%; with A-375 [4], 48.6%; in the test with SMMC-7721 [6], 16.5%; with HCT-116 [8], 76.6%; in the test on HeLa [10] it was 51.4%. The IC50 with HCT-116 [12] worked out at 3.75 µM; in the test on HeLa [13], 12.7 µM.

In the case of `Nc1ccccc1NC(=O)c1ccc(CSc2ccc(Br)cc2)cc1`, the inhibition of growth at 2 µM in the test with A549 [1] amounted to 33.2%; in the test with A-375 [3] it was 4.35%; in the test on SMMC-7721 [5], 10%; in the test on HCT-116 [7], 9.96%; with HeLa [9], 18.8%. The inhibition of growth at 8 µM with A549 [2] was 45.6%; in the test with A-375 [4] it was 6.17%; with SMMC-7721 [6], 25.3%; in the test with HCT-116 [8], 67.7%; in the test on HeLa [10] it was 38.2%.

In the case of `Nc1ccccc1NC(=O)/C=C/c1ccc(CSc2cccc(F)c2)cc1`, the inhibition of growth at 2 µM with A549 [1] amounted to 50.7%; in the test on A-375 [3] it was 6.75%; in the test with SMMC-7721 [5] it was 8.56%; in the test with HCT-116 [7], 7.95%; in the test with HeLa [9], 2.25%. The inhibition of growth at 8 µM in the test on A549 [2] was determined as 56.6%; in the test with A-375 [4], 9.08%; in the test on SMMC-7721 [6], 8.25%; in the test with HCT-116 [8], 3.22%; with HeLa [10], 18.6%.
